Results from ChEMBL document CHEMBL4732178, “Dioxotriazine derivatives as a new class of P2X receptor antagonists: Identification of a lead and initial SAR studies” (Bioorg Med Chem Lett, 2021).

Legend:
[1] = Oral bioavailability in rat or 1 mg/kg; format: ADME, organism-based; conditions: in vivo
[2] = Clearance in rat at 0.5 mg/kg, iv or 1 mg/kg, po; format: ADME, organism-based; conditions: in vivo
[3] = Microsomal stability in human liver microsomes assessed as parent compound remaining incubated for 30 mins in presence or absence of NADPH generating system; format: ADME, Microsome; conditions: read-out: Stabilty
How it was run: (§1)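 Compound incubated 30 min at 37 °C with human or rat liver microsomes (0.5 mg protein/mL), with or without NADPH-generating system; percent parent remaining reported.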

[4] = Microsomal stability in rat liver microsomes assessed as parent compound remaining incubated for 30 mins in presence or absence of NADPH generating system; format: ADME, Microsome; conditions: read-out: Stabilty; how it was run: as §1
[5] = Half life in rat at 0.5 mg/kg, iv or 1 mg/kg, po; format: ADME, organism-based; conditions: in vivo
[6] = Cmax in rat at 3 mg/kg, po; format: ADME, organism-based; set-up: route oral, dose 3 mg/kg; conditions: in vivo
[7] = AUC in rat at 3 mg/kg, po; format: ADME, organism-based; set-up: dose 3 mg/kg; conditions: in vivo
[8] = Oral bioavailability in rat at 3 mg/kg; format: ADME, organism-based; conditions: in vivo
[9] = Half life in rat at 1 mg/kg, iv or 3 mg/kg, po; format: ADME, organism-based; conditions: in vivo
[10] = Clearance in rat at 1 mg/kg, iv or 3 mg/kg, po; format: ADME, organism-based; conditions: in vivo

Compound: CC(C)Oc1ccc(Nc2nc(=O)n(C(C)C)c(=O)n2Cc2ccc(Cl)cc2)cc1
- bioavailability [1]: 25.2%
- clearance [2]: 23.9 mL/min/kg

Compound: CC(C)Oc1ccc(Nc2nc(=O)n(CCC#N)c(=O)n2Cc2ccc(Cl)cc2)cc1F
- remaining at 0.5 h [3]: 59%
- remaining at 0.5 h [4]: 30%

Compound: CC(=O)n1c(=O)nc(Nc2ccc(OC(C)C)c(F)c2)n(Cc2ccc(Cl)cc2)c1=O
- remaining at 0.5 h [3]: 0%
- remaining at 0.5 h [4]: 2%

Compound: CC(C)Oc1ccc(Nc2nc(=O)n(CCC(N)=O)c(=O)n2Cc2ccc(Cl)cc2)cc1F
- remaining at 0.5 h [3]: 94%
- remaining at 0.5 h [4]: 61%

Compound: CC(C)Oc1ccc(Nc2nc(=O)n(CCCC(=O)O)c(=O)n2Cc2ccc(Cl)cc2)cc1F
- remaining at 0.5 h [3]: 106%
- remaining at 0.5 h [4]: 103%

Compound: CC(C)Oc1ccc(Nc2nc(=O)n(CC#N)c(=O)n2Cc2ccc(Cl)cc2)cc1F
- remaining at 0.5 h [3]: 68%
- remaining at 0.5 h [4]: 41%

Compound: CCn1c(=O)nc(Nc2ccc(OC(C)C)c(F)c2)n(Cc2ccc(Cl)cc2)c1=O
- remaining at 0.5 h [3]: 86%
- remaining at 0.5 h [4]: 42%

Compound: CC(C)Oc1ccc(Nc2nc(=O)n(CCO)c(=O)n2Cc2ccc(Cl)cc2)cc1F
- remaining at 0.5 h [3]: 92%
- remaining at 0.5 h [4]: 60%

Compound: CC(C)Oc1ccc(Nc2nc(=O)n(CCCCO)c(=O)n2Cc2ccc(Cl)cc2)cc1F
- remaining at 0.5 h [3]: 59%
- remaining at 0.5 h [4]: 36%

Compound: CC(C)Oc1ccc(Nc2nc(=O)n(CCC(=O)O)c(=O)n2Cc2ccc(Cl)cc2)cc1F
- remaining at 0.5 h [3]: 92%
- remaining at 0.5 h [4]: 99%

Compound: CC(=O)NCCCn1c(=O)nc(Nc2ccc(OC(C)C)c(F)c2)n(Cc2ccc(Cl)cc2)c1=O
- remaining at 0.5 h [3]: 47%
- remaining at 0.5 h [4]: 15%

Compound: CC(C)Oc1ccc(Nc2nc(=O)[nH]c(=O)n2Cc2ccc(Cl)cc2)cc1F
- remaining at 0.5 h [3]: 78%
- remaining at 0.5 h [4]: 54%

Compound: CC(C)Oc1ccc(/N=c2\[nH]c(=O)n(CC(=O)O)c(=O)n2Cc2ccc(Cl)cc2)cc1Cl
- bioavailability [1]: 71.2%
- clearance [2]: 1.7 mL/min/kg
- half-life [5]: 2.1 h

Compound: CC(C)Oc1ccc(Nc2nc(=O)n(CCCO)c(=O)n2Cc2ccc(Cl)cc2)cc1F
- remaining at 0.5 h [3]: 82%
- remaining at 0.5 h [4]: 29%

Compound: CC(C)Oc1ccc(Nc2nc(=O)n(CC(=O)O)c(=O)n2Cc2ccc(Cl)cc2)cc1F
- remaining at 0.5 h [3]: 99%
- remaining at 0.5 h [4]: 97%

Compound: CC(=O)NCCn1c(=O)nc(Nc2ccc(OC(C)C)c(F)c2)n(Cc2ccc(Cl)cc2)c1=O
- remaining at 0.5 h [3]: 45%
- remaining at 0.5 h [4]: 1%

Compound: CC(C)Oc1ccc(Nc2nc(=O)n(Cc3ccccc3)c(=O)n2Cc2ccc(Cl)cc2)cc1F
- remaining at 0.5 h [3]: 21%
- remaining at 0.5 h [4]: 1%

Compound: CNC(=O)CCn1c(=O)nc(Nc2ccc(OC(C)C)c(F)c2)n(Cc2ccc(Cl)cc2)c1=O
- remaining at 0.5 h [3]: 86%
- remaining at 0.5 h [4]: 30%

Compound: CC(C)Oc1ccc(Nc2nc(=O)n(CCC(=O)O)c(=O)n2Cc2ccc(Cl)cc2)cc1Cl
- bioavailability [1]: 43.2%
- clearance [2]: 0.5 mL/min/kg
- half-life [5]: 6 h

Compound: CC(C)Oc1ccc(Nc2nc(=O)n(C(C)C)c(=O)n2Cc2ccc(Cl)cc2)cc1F
- remaining at 0.5 h [3]: 36%
- remaining at 0.5 h [4]: 49%

Compound: CCCn1c(=O)nc(Nc2ccc(OC(C)C)c(F)c2)n(Cc2ccc(Cl)cc2)c1=O
- remaining at 0.5 h [3]: 36%
- remaining at 0.5 h [4]: 35%

Compound: CC(C)Oc1ccc(Nc2nc(=O)n(CC(C)(C)C(=O)O)c(=O)n2Cc2ccc(Cl)cc2)cc1F
- Cmax [6]: 1260 ng/mL
- AUC [7]: 6990 ng·h/mL
- bioavailability [8]: 47.3%
- half-life [9]: 9.6 h
- clearance [10]: 3 mL/min/kg

Compound: Cc1ccc(Cn2c(Nc3ccc(OC(C)C)c(Cl)c3)nc(=O)n(CCC(=O)O)c2=O)cc1
- AUC [7]: 14300 ng·h/mL
- bioavailability [8]: 71.8%
- half-life [9]: 1.6 h
- clearance [10]: 2.7 mL/min/kg

Compound: CC(C)Oc1ccc(Nc2nc(=O)c(CC(=O)O)cn2Cc2ccc(Cl)cc2)cc1Cl
- bioavailability [1]: 79.9%
- clearance [2]: 8.3 mL/min/kg
- half-life [5]: 1.8 h

Compound: CC(C)Oc1ccc(Nc2cc(=O)n(CCC(=O)O)c(=O)n2Cc2ccc(Cl)cc2)cc1Cl
- bioavailability [1]: 61.5%
- clearance [2]: 2.1 mL/min/kg
- half-life [5]: 2.2 h

Compound: COc1cc(C(C)C)c(Oc2cnc(NC(CO)CO)nc2N)cc1I
- Cmax [6]: 118 ng/mL
- AUC [7]: 369 ng·h/mL
- bioavailability [8]: 30.3%
- half-life [9]: 1.1 h
- clearance [10]: 42 mL/min/kg
